The text below walks through data of ChEMBL document CHEMBL1148494, “Comparison between 5,10,15,20-tetraaryl- and 5,15-diarylporphyrins as photosensitizers: synthesis, photodynamic activity, and quantitative structure-activity relationship modeling” (J Med Chem, 2006).

Each structure is given as a SMILES string. Where “and” joins values, the source holds several entries; their conditions need not be identical. Equal values may be shown once.

As a reminder, the IC50 is the concentration at which inhibition is half-maximal. A lower IC50 goes with higher potency.

The assay concerns HCT-116. Description: Cytotoxicity against human HCT116 cell line. It is filed as functional, cell-based. In outline: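 HCT116 cells kept in DMEM, seeded at 5 × 10⁴ cells/mL, grown 48 h, then exposed to a range of PS concentrations for 24 h. PS medium swapped for PBS; visible light from a tungsten-halogen lamp for 2 h (22 mW/cm², 158.4 J/cm²). Then 24 h at 37 °C in drug-free medium. MTT 0.4 mg/mL final for 3 h; formazan in DMSO read at 570 nm. IC50 by nonlinear regression, mean of three replicates ± SE.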
As for `C1=Cc2cc3ccc([nH]3)c(-c3ccccc3)c3ccc(cc4nc(cc1n2)C=C4)[nH]3`, the IC50 was 0.00123 µg/mL and 3.2 nM.
For `C1=Cc2nc1cc1ccc([nH]1)c(-c1ccccc1)c1nc(cc3ccc([nH]3)c2-c2ccccc2)C=C1`, the IC50 is 0.00263 µg/mL and 5.66 nM.
Then `COc1cc(-c2c3nc(cc4ccc(cc5nc(cc6ccc2[nH]6)C=C5)[nH]4)C=C3)cc(OC)c1OC`, with 0.00229 µg/mL and 4.8 nM.
Then `Oc1ccc(-c2c3nc(cc4ccc([nH]4)c(-c4ccccc4)c4nc(cc5ccc2[nH]5)C=C4)C=C3)cc1`, with 0.00335 µg/mL and 7.01 nM.
The same measure for `COc1ccc(-c2c3nc(cc4ccc([nH]4)c(-c4ccc(OC)cc4)c4nc(cc5ccc2[nH]5)C=C4)C=C3)cc1`: 0.0274 µg/mL and 52.5 nM; for `C1=Cc2nc1cc1ccc([nH]1)c(-c1ccccc1)c1ccc(cc3nc(c2-c2ccccc2)CC3)[nH]1`: 0.00151 µg/mL and 3.26 nM.
Turning to `COc1cc(-c2c3nc(cc4ccc([nH]4)c(-c4cc(OC)c(OC)c(OC)c4)c4ccc(cc5nc2C=C5)[nH]4)C=C3)cc(OC)c1OC`, the IC50 is 0.00632 µg/mL and 9.84 nM.
In the case of `Oc1cccc(-c2c3nc(cc4ccc([nH]4)c(-c4cccc(O)c4)c4nc(cc5ccc2[nH]5)C=C4)C=C3)c1`, the IC50 was 0.00351 µg/mL and 7.09 nM.
Then `Oc1cc(-c2c3nc(c(-c4ccccc4)c4ccc([nH]4)c(-c4ccccc4)c4nc(c(-c5ccccc5)c5ccc2[nH]5)C=C4)C=C3)cc(O)c1O`, with 0.0353 µg/mL and 53.3 nM; and `Oc1cccc(-c2c3nc(cc4ccc([nH]4)c(-c4ccccc4)c4nc(cc5ccc2[nH]5)C=C4)C=C3)c1`, with 0.00051 µg/mL and 1.06 nM; and `COc1cccc(-c2c3nc(cc4ccc([nH]4)c(-c4ccccc4)c4nc(cc5ccc2[nH]5)C=C4)C=C3)c1`, with 0.00293 µg/mL and 5.94 nM.
Then `COc1ccc(-c2c3nc(c(-c4ccccc4)c4ccc([nH]4)c(-c4ccccc4)c4nc(c(-c5ccccc5)c5ccc2[nH]5)C=C4)C=C3)cc1`, with 0.894 µg/mL and 1.39 µM; and `Oc1cc(-c2c3nc(cc4ccc([nH]4)c(-c4ccccc4)c4nc(cc5ccc2[nH]5)C=C4)C=C3)cc(O)c1O`, with 0.00497 µg/mL and 9.75 nM; and `COc1ccc(-c2c3nc(cc4ccc(cc5nc(cc6ccc2[nH]6)C=C5)[nH]4)C=C3)cc1`, with 0.00077 µg/mL and 1.85 nM.
Then `Oc1cccc(-c2c3nc(c(-c4ccccc4)c4ccc([nH]4)c(-c4ccccc4)c4nc(c(-c5ccccc5)c5ccc2[nH]5)C=C4)C=C3)c1`, with 0.217 µg/mL and 344 nM.
In the case of `Oc1ccc(-c2c3nc(c(-c4ccccc4)c4ccc([nH]4)c(-c4ccccc4)c4nc(c(-c5ccccc5)c5ccc2[nH]5)C=C4)C=C3)cc1`, the IC50 is 0.145 µg/mL and 230 nM.
Then `COc1cccc(-c2c3nc(cc4ccc([nH]4)c(-c4cc(OC)c(OC)c(OC)c4)c4nc(cc5ccc2[nH]5)C=C4)C=C3)c1`, with 0.00921 µg/mL and 15.8 nM; and `COc1cccc(-c2c3nc(cc4ccc([nH]4)c(-c4cccc(OC)c4)c4nc(cc5ccc2[nH]5)C=C4)C=C3)c1`, with 0.0129 µg/mL and 24.7 nM.
As for `COc1cc(-c2c3nc(c(-c4ccccc4)c4ccc([nH]4)c(-c4ccccc4)c4nc(c(-c5ccccc5)c5ccc2[nH]5)C=C4)C=C3)cc(OC)c1OC`, the IC50 is 0.709 µg/mL and 1.01 µM.
Then `COc1ccc(-c2c3nc(cc4ccc([nH]4)c(-c4ccccc4)c4nc(cc5ccc2[nH]5)C=C4)C=C3)cc1`, with 0.00606 µg/mL and 12.3 nM; and `COc1cc(-c2c3nc(cc4ccc([nH]4)c(-c4ccccc4)c4nc(cc5ccc2[nH]5)C=C4)C=C3)cc(OC)c1OC`, with 0.00428 µg/mL and 7.75 nM; and `COc1ccc(-c2c3nc(cc4ccc([nH]4)c(-c4cc(OC)c(OC)c(OC)c4)c4nc(cc5ccc2[nH]5)C=C4)C=C3)cc1`, with 0.00903 µg/mL and 15.5 nM.
Then `COc1cccc(-c2c3nc(c(-c4ccccc4)c4ccc([nH]4)c(-c4ccccc4)c4nc(c(-c5ccccc5)c5ccc2[nH]5)C=C4)C=C3)c1`, with 0.0998 µg/mL and 155 nM; and `COc1ccc(-c2c3nc(c(-c4ccc(OC)cc4)c4ccc([nH]4)c(-c4cc(OC)c(OC)c(OC)c4)c4nc(c(-c5ccc(OC)cc5)c5ccc2[nH]5)C=C4)C=C3)cc1`, with > 1.5 µg/mL and > 1.89 µM; and `Oc1cccc(-c2c3nc(c(-c4cccc(O)c4)c4ccc([nH]4)c(-c4cccc(O)c4)c4nc(c(-c5cccc(O)c5)c5ccc2[nH]5)CC4)C=C3)c1` [TEMOPORFIN], with 0.00517 µg/mL and 7.6 nM.
